# Results from ChEMBL document CHEMBL4392827, “Tryptamine derivatives disarm colistin resistance in polymyxin-resistant gram-negative bacteria” (Bioorg Med Chem, 2019).
# Key:
# [1] = system: Klebsiella pneumoniae; experiment: Potentiation of colistin-induced antimicrobial activity against colistin-resistant Klebsiella pneumoniae isolate A5 assessed as fold reduction in colistin MIC at 60 uM after 18 hrs by broth microdilution assay; format: functional
# Method in brief: (§1)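 Checkerboard-style resensitization following adapted CLSI broth microdilution. Bacteria were grown 4–6 h in CAMHB and subcultured to 5×10^5 CFU/mL. Adjuvant was added from DMSO stock and held constant while colistin was serially diluted in the dosed subculture. Plates were incubated stationary at 37°C for 18 h, then MICs were read. Fold reduction was taken relative to the colistin MIC without adjuvant.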
# [2] = system: Acinetobacter baumannii; experiment: Potentiation of colistin-induced antimicrobial activity against colistin-resistant Acinetobacter baumannii isolate 4112 assessed as fold reduction in colistin MIC at 60 uM after 18 hrs by broth microdilution assay; format: functional; method in brief: as §1
# [3] = system: Acinetobacter baumannii; experiment: Potentiation of colistin-induced antimicrobial activity against Acinetobacter baumannii ATCC 17978 assessed as fold reduction in colistin MIC at 60 uM after 18 hrs by broth microdilution assay; format: functional
# Method in brief: (§2)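 Bacteria grown 4–6 h in cation-adjusted Mueller-Hinton broth and diluted to 5 ×10^5 CFU/mL. Adjuvant from DMSO stock held at fixed 60 μM while colistin is twofold serially diluted in the same adjuvant-dosed broth. Plates sealed and kept stationary at 37°C for 18 h. Colistin MIC read and fold reduction taken relative to colistin alone.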
# [4] = system: Acinetobacter baumannii; experiment: Potentiation of colistin-induced antimicrobial activity against colistin-resistant Acinetobacter baumannii ATCC 17978 expressing mcr1 gene assessed as fold reduction in colistin MIC at 60 uM after 18 hrs by broth microdilution assay; format: functional; method in brief: as §1
# [5] = system: Klebsiella pneumoniae; experiment: Potentiation of colistin-induced antimicrobial activity against colistin-resistant Klebsiella pneumoniae B9 assessed as fold reduction in colistin MIC at 60 uM after 18 hrs by broth microdilution assay; format: functional; method in brief: as §1
# [6] = system: Acinetobacter baumannii; experiment: Potentiation of colistin-induced antimicrobial activity against colistin-resistant Acinetobacter baumannii 4106 assessed as fold reduction in colistin MIC at 60 uM after 18 hrs by broth microdilution assay; format: functional; method in brief: as §1
# [7] = system: Klebsiella pneumoniae; experiment: Potentiation of colistin-induced antimicrobial activity against Klebsiella pneumoniae ATCC BAA-2146 expressing NDM1 gene assessed as fold reduction in colistin MIC at 60 uM after 18 hrs by broth microdilution assay; format: functional; method in brief: as §2
# [8] = system: Acinetobacter baumannii; experiment: Potentiation of colistin-induced antimicrobial activity against colistin-resistant Acinetobacter baumannii isolate 3941 assessed as fold reduction in colistin MIC at 60 uM after 18 hrs by broth microdilution assay; format: functional; method in brief: as §1
# [9] = system: Klebsiella pneumoniae; experiment: Potentiation of colistin-induced antimicrobial activity against colistin-resistant Klebsiella pneumoniae isolate C3 assessed as fold reduction in colistin MIC at 60 uM after 18 hrs by broth microdilution assay; format: functional; method in brief: as §1
# [10] = system: Acinetobacter baumannii; experiment: Potentiation of colistin-induced antimicrobial activity against colistin-resistant Acinetobacter baumannii isolate 3942 assessed as fold reduction in colistin MIC at 60 uM after 18 hrs by broth microdilution assay; format: functional; method in brief: as §1
# [11] = system: Acinetobacter baumannii; experiment: Potentiation of colistin-induced antimicrobial activity against colistin-sensitive Acinetobacter baumannii 5075 assessed as fold reduction in colistin MIC at 60 uM after 18 hrs by broth microdilution assay; format: functional; method in brief: as §2
# [12] = system: Escherichia coli; experiment: Potentiation of colistin-induced antimicrobial activity against Escherichia coli ATCC 25922 assessed as fold reduction in colistin MIC at 60 uM after 18 hrs by broth microdilution assay; format: functional; method in brief: as §2
# [13] = system: Acinetobacter baumannii; experiment: Toxicity in Acinetobacter baumannii 4106 after 18 hrs by broth microdilution assay; format: organism-based; details: in vitro
# Method in brief: (§3)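 Single-agent MIC per CLSI broth microdilution. Cells from a 4–6 h culture in cation-adjusted Mueller-Hinton broth adjusted to 5 ×10^5 CFU/mL. Compound (DMSO stock) added to 200 μM top concentration and twofold serially diluted six times, with an untreated control row. Plates sealed and incubated stationary at 37°C for 18 h before MIC read.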
# [14] = system: Klebsiella pneumoniae; experiment: Toxicity in Klebsiella pneumoniae B9 after 18 hrs by broth microdilution assay; format: organism-based; method in brief: as §3
# [15] = system: Escherichia coli; experiment: Toxicity in Escherichia coli ATCC 25922 after 18 hrs by broth microdilution assay; format: organism-based; details: in vitro; method in brief: as §3
# [16] = system: Acinetobacter baumannii; experiment: Toxicity in Acinetobacter baumannii ATCC 17978 expressing mcr1 gene after 18 hrs by broth microdilution assay; format: organism-based; method in brief: as §3
# [17] = system: Escherichia coli; experiment: Potentiation of colistin-induced antimicrobial activity against colistin-resistant Escherichia coli ATCC 25922 expressing mcr1 gene assessed as fold reduction in colistin MIC at 60 uM after 18 hrs by broth microdilution assay; format: functional; method in brief: as §1
SMILES,fold change (FC) [1],fold change (FC) [2],fold change (FC) [3],fold change (FC) [4],fold change (FC) [5],fold change (FC) [6],fold change (FC) [7],fold change (FC) [8],fold change (FC) [9],fold change (FC) [10],fold change (FC) [11],fold change (FC) [12],MIC [13] [µM],MIC [14] [µM],MIC [15] [µM],MIC [16] [µM],fold change (FC) [17]
O=C(NCCc1c[nH]c2ccccc12)c1cc(I)c[nH]1,32,32,2,16,2048,64,2,64,128,32,0,2,–,–,–,–,–
O=C(NCCc1c[nH]c2cc(F)ccc12)c1cc(Br)c(Br)[nH]1,256,512,2,32,64,512,2,512,512,512,2,2,> 200,> 200,> 200,> 200,8
O=C(NCCc1c[nH]c2ccccc12)c1cccc(Br)n1,0,8,2,–,1024,16,2,8,512,8,0,2,–,–,–,–,–
O=C(NCc1ccc2cc[nH]c2c1)c1cc(Br)c(Br)[nH]1,256,256,2,32,2048,256,0,128,512,128,2,2,> 200,> 200,> 200,> 200,8
Cc1cccc2c(CCNC(=O)c3cc(Br)c(Br)[nH]3)c[nH]c12,256,256,2,32,512,256,2,256,512,256,2,2,> 200,> 200,> 200,> 200,8
O=C(NCCCc1c[nH]c2ccccc12)c1cc(Br)c(Br)[nH]1,256,256,4,32,4096,512,2,256,1024,256,4,2,> 200,> 200,> 200,> 200,16
O=C(NCCc1c[nH]c2ccccc12)c1cc(Br)c(Br)[nH]1,256,512,4,32,2048,512,2,256,1024,512,2,4,–,–,–,–,8
O=C(NCc1cc2ccccc2[nH]1)c1cc(Br)c(Br)[nH]1,512,512,2,32,4096,2048,0,256,2048,256,2,2,> 200,> 200,> 200,> 200,16
O=C(NCCc1c[nH]c2ccccc12)c1cc(I)c(I)[nH]1,256,128,2,16,2048,128,2,128,512,128,2,2,–,–,–,–,4
